Converted amounts (≈) assume the structure as drawn.
How the values were obtained:
[1] = system: Aspergillus fumigatus; assay: Tested in vitro for minimum inhibitory concentration against Aspergillus fumigatus; format: functional
Outline: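 Broth macrodilution in glass tubes with Sabouraud's dextrose broth (pH 6.5). Compounds were dissolved in DMSO and serially diluted in medium. Inoculum was filamentous fungus harvested by spatula from Kimmig agar cultures grown 21 days at 30 °C. Tubes were incubated 72 h at 30 °C. MIC was the lowest concentration with no macroscopically visible growth.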

[2] = system: Candida albicans; assay: Tested in vitro for minimum inhibitory concentration against Candida albicans 124; format: functional
Outline: (§1)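 Yeasts were tested by tube dilution in malt extract broth (pH 4.8), with DMSO-dissolved compounds serially diluted in the broth. Blastospores came from yeast nitrogen base cultures shaken at 37 °C for about 30 h. After 48 h at 30 °C, MIC was read as the lowest concentration without macroscopic growth.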

[3] = system: Candida parapsilosis; assay: Tested in vitro for minimum inhibitory concentration against Candida parapsilosis 39; format: functional; conditions: Lodderomyces parapsilosis; outline: as §1
[4] = system: Microsporum canis; assay: Tested in vitro for minimum inhibitory concentration against Microsporum canis; format: functional
Outline: (§2)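 Glass-tube serial dilution in Sabouraud's dextrose broth (pH 6.5), with compounds dissolved in DMSO and diluted in medium. Mycelial inoculum was scraped from 21-day Kimmig agar cultures grown at 30 °C. Incubation was 7 days at 30 °C. MIC was the lowest concentration giving no macroscopically detectable growth.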

[5] = system: Sporothrix schenckii; assay: Tested in vitro for minimum inhibitory concentration against Sporothrix schenck ii; format: functional; outline: as §2
[6] = system: Trichophyton benhamiae; assay: Tested in vitro for minimum inhibitory concentration against Trichophyton mentagrophytes; format: functional, Arthroderma benhamiae; outline: as §2
[7] = system: Candida albicans; assay: Tested in vitro for minimum inhibitory concentration against Candida albicans 9; format: functional; outline: as §1

| SMILES | MIC [1] | MIC [2] | MIC [3] | MIC [4] | MIC [5] | MIC [6] | MIC [7] |
| --- | --- | --- | --- | --- | --- | --- | --- |
| CN(C/C=C/C#CC(C)(C)C)Cc1cccc2ccc(F)cc12 | 0.4 µg/mL (≈ 1.29 µM) | 12.5 µg/mL (≈ 40.4 µM) | 0.4 µg/mL (≈ 1.29 µM) | 0.006 µg/mL (≈ 0.0194 µM) | 0.4 µg/mL (≈ 1.29 µM) | 6 ng/mL (≈ 0.0194 µM) | 3.13 µg/mL (≈ 10.1 µM) |
| CN(C/C=C/C#CC(C)(C)C)Cc1cc(C#N)cc2ccccc12 | > 200 µg/mL | > 200 µg/mL | 0.4 µg/mL (≈ 1.26 µM) | 0.05 µg/mL (≈ 0.158 µM) | > 200 µg/mL | 50 ng/mL (≈ 0.158 µM) | > 200 µg/mL |
| CN(C/C=C/C#CC(C)(C)C)Cc1cccc2c(F)cc(F)cc12 | 0.1 µg/mL (≈ 0.305 µM) | 1.56 µg/mL (≈ 4.76 µM) | 0.1 µg/mL (≈ 0.305 µM) | 0.003 µg/mL (≈ 0.00916 µM) | 0.1 µg/mL (≈ 0.305 µM) | 3 ng/mL (≈ 0.00916 µM) | 0.8 µg/mL (≈ 2.44 µM) |
| CN(C/C=C/C#CC(C)(C)C)Cc1cccc2c(Cl)cccc12 | 0.1 µg/mL (≈ 0.307 µM) | 1.56 µg/mL (≈ 4.79 µM) | 0.2 µg/mL (≈ 0.614 µM) | 0.006 µg/mL (≈ 0.0184 µM) | 0.4 µg/mL (≈ 1.23 µM) | 3 ng/mL (≈ 0.00921 µM) | 0.8 µg/mL (≈ 2.45 µM) |
| CN(C/C=C/C#CC(C)(C)C)Cc1cccc2c(Cl)csc12 | 0.1 µg/mL (≈ 0.301 µM) | 0.8 µg/mL (≈ 2.41 µM) | 0.1 µg/mL (≈ 0.301 µM) | 0.003 µg/mL (≈ 0.00904 µM) | 0.2 µg/mL (≈ 0.603 µM) | 1.5 ng/mL (≈ 0.00452 µM) | 0.4 µg/mL (≈ 1.21 µM) |
| CN(C/C=C/C#CC(C)(C)C)Cc1ccc(F)c2ccccc12 | 3.13 µg/mL (≈ 10.1 µM) | 25 µg/mL (≈ 80.8 µM) | 0.8 µg/mL (≈ 2.59 µM) | 0.01 µg/mL (≈ 0.0323 µM) | 0.4 µg/mL (≈ 1.29 µM) | 10 ng/mL (≈ 0.0323 µM) | 12.5 µg/mL (≈ 40.4 µM) |
| CN(C/C=C/C#CC(C)(C)C)Cc1cccc2c(Br)cccc12 | 1.56 µg/mL (≈ 4.21 µM) | 3.13 µg/mL (≈ 8.45 µM) | 0.8 µg/mL (≈ 2.16 µM) | 0.01 µg/mL (≈ 0.027 µM) | 0.1 µg/mL (≈ 0.27 µM) | 6 ng/mL (≈ 0.0162 µM) | 1.56 µg/mL (≈ 4.21 µM) |
| CN(C/C=C/C#CC(C)(C)C)Cc1cccc2c(F)cccc12 | 0.1 µg/mL (≈ 0.323 µM) | 3.13 µg/mL (≈ 10.1 µM) | 0.2 µg/mL (≈ 0.646 µM) | 0.006 µg/mL (≈ 0.0194 µM) | 0.2 µg/mL (≈ 0.646 µM) | 6 ng/mL (≈ 0.0194 µM) | 1.56 µg/mL (≈ 5.04 µM) |
| Cc1cc(CN(C)C/C=C/C#CC(C)(C)C)c2ccccc2c1 | 3.13 µg/mL (≈ 10.2 µM) | 50 µg/mL (≈ 164 µM) | 1.56 µg/mL (≈ 5.11 µM) | 0.02 µg/mL (≈ 0.0655 µM) | 0.2 µg/mL (≈ 0.655 µM) | 10 ng/mL (≈ 0.0327 µM) | 50 µg/mL (≈ 164 µM) |
| CN(C/C=C/C#CC(C)(C)C)Cc1cc(F)cc2ccccc12 | 0.8 µg/mL (≈ 2.59 µM) | 6.25 µg/mL (≈ 20.2 µM) | 0.2 µg/mL (≈ 0.646 µM) | 0.006 µg/mL (≈ 0.0194 µM) | 0.2 µg/mL (≈ 0.646 µM) | 6 ng/mL (≈ 0.0194 µM) | 0.8 µg/mL (≈ 2.59 µM) |
| CN(C/C=C/C#CC(C)(C)C)Cc1cccc2c(C#N)cccc12 | > 200 µg/mL | > 200 µg/mL | 3.13 µg/mL (≈ 9.89 µM) | 0.4 µg/mL (≈ 1.26 µM) | 6.25 µg/mL (≈ 19.8 µM) | 200 ng/mL (≈ 0.632 µM) | > 200 µg/mL |
| Cc1ccc2cccc(CN(C)C/C=C/C#CC(C)(C)C)c2c1 | 1.56 µg/mL (≈ 5.11 µM) | 50 µg/mL (≈ 164 µM) | 0.8 µg/mL (≈ 2.62 µM) | 0.05 µg/mL (≈ 0.164 µM) | 0.4 µg/mL (≈ 1.31 µM) | 10 ng/mL (≈ 0.0327 µM) | 25 µg/mL (≈ 81.8 µM) |
| CN(C/C=C/C#CC(C)(C)C)Cc1ccc(C#N)c2ccccc12 | > 200 µg/mL | > 200 µg/mL | 12.5 µg/mL (≈ 39.5 µM) | 0.1 µg/mL (≈ 0.316 µM) | > 200 µg/mL | 200 ng/mL (≈ 0.632 µM) | > 200 µg/mL |
| Cc1ccc2c(CN(C)C/C=C/C#CC(C)(C)C)cccc2c1 | > 200 µg/mL | 25 µg/mL (≈ 81.8 µM) | 0.8 µg/mL (≈ 2.62 µM) | 0.05 µg/mL (≈ 0.164 µM) | 0.4 µg/mL (≈ 1.31 µM) | 10 ng/mL (≈ 0.0327 µM) | 12.5 µg/mL (≈ 40.9 µM) |
| Cc1ccc(CN(C)C/C=C/C#CC(C)(C)C)c2ccccc12 | > 200 µg/mL | 50 µg/mL (≈ 164 µM) | 3.13 µg/mL (≈ 10.2 µM) | 0.05 µg/mL (≈ 0.164 µM) | 0.8 µg/mL (≈ 2.62 µM) | 20 ng/mL (≈ 0.0655 µM) | 25 µg/mL (≈ 81.8 µM) |
| CN(C/C=C/C#CC(C)(C)C)Cc1cccc2ccc(Cl)cc12 | 1.56 µg/mL (≈ 4.79 µM) | 12.5 µg/mL (≈ 38.4 µM) | 0.4 µg/mL (≈ 1.23 µM) | 0.02 µg/mL (≈ 0.0614 µM) | 0.4 µg/mL (≈ 1.23 µM) | 20 ng/mL (≈ 0.0614 µM) | 3.13 µg/mL (≈ 9.6 µM) |
| Cc1cccc2c(CN(C)C/C=C/C#CC(C)(C)C)cccc12 | 0.8 µg/mL (≈ 2.62 µM) | 12.5 µg/mL (≈ 40.9 µM) | 1.56 µg/mL (≈ 5.11 µM) | 0.02 µg/mL (≈ 0.0655 µM) | 0.4 µg/mL (≈ 1.31 µM) | 6 ng/mL (≈ 0.0196 µM) | 6.25 µg/mL (≈ 20.5 µM) |
| CN(C/C=C/C#CC(C)(C)C)Cc1cccc2cc(F)ccc12 | 6.25 µg/mL (≈ 20.2 µM) | 25 µg/mL (≈ 80.8 µM) | 1.56 µg/mL (≈ 5.04 µM) | 0.006 µg/mL (≈ 0.0194 µM) | 0.8 µg/mL (≈ 2.59 µM) | 6 ng/mL (≈ 0.0194 µM) | 6.25 µg/mL (≈ 20.2 µM) |
| CN(C/C=C/C#CC(C)(C)C)Cc1cccc2ccccc12 [TERBINAFINE] | 0.8 µg/mL (≈ 2.75 µM) | 25 µg/mL (≈ 85.8 µM) | 0.8 µg/mL (≈ 2.75 µM) | 0.006 µg/mL (≈ 0.0206 µM) | 0.4 µg/mL (≈ 1.37 µM) | 3 ng/mL (≈ 0.0103 µM) | 6.25 µg/mL (≈ 21.4 µM) |
